# Assay outcomes from PubChem BioAssay.
# TDP2 inh: TDP2 (human) inhibition, absorbance primary screen; recombinant TDP2, T5PNP hydrolysis, p-nitrophenol absorbance 415 nm; inhibition, % at 12.8 µM; actives 0.34% (n = 370,000); AID 720702;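 active = inhibition above the mean of all tested compounds plus 3 SD, set per campaign, cut at about 25% in these data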;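 note: 0% = DMSO with enzyme and 100% = buffer with substrate but no TDP2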
#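 System – recombinant human TDP2 · Amount – 120 nM TDP2 per well · Buffer or medium – Mg2+-containing Tris-HCl buffer, pH 7.5 · Reagent – T5PNP substrate, 5 mM · Dosing – 12.8 µM single point, 1% DMSO · Incubation – 2 h at 37 °C · Measured by – epi absorbance · Read-out basis – percent inhibition · Benchmarks – high control without enzyme, low control DMSO plus TDP2 · Repeats – singlicate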
# LEDGF integ inh: blocks HIV-1 LEDGF/p75-dependent DNA integration | TR-FRET IN-LEDGF/p75 DNA integration, Eu/Cy5 | AID 743269 | inhibition, % at 3.7 µM | actives 0.64% (n = 370,000);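 active = inhibition above the screen-wide mean plus 3 SD, cut at about 13% in these data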;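 note: signal is the Cy5 over europium emission ratio at 671 and 618 nm; 0% = plate median of compound wells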
# Casp6 inh: blocks human caspase-6 cleavage activity; purified caspase-6, Z-VEID-R110 cleavage fluorescence; actives 0.53% (n = 350,000); inhibition, % at 12.5 µM; P55212;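 active = mean inhibition across replicates at least about 35%, with every replicate also reaching that limit, limit read from the data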;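 note: 0% = median of neutral control wells and 100% = no fluorescence left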
# Target sequence (P55212 24-179 limits assumed): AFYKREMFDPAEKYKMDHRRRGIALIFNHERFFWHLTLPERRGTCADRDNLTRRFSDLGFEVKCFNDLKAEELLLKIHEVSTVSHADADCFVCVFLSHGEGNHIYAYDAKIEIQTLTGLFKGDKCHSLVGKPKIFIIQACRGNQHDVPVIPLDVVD
# Target sequence (P55212 194-293 limits assumed): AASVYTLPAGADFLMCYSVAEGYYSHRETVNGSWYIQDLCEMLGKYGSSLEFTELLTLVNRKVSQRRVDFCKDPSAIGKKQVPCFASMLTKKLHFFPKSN
# UCH37 inh: inhibitors of human deubiquitinating enzyme UCH37; purified proteasome/UCH37, Ub-AMC cleavage fluorescence; actives 0.33% (n = 330,000); AID 588478; inhibition, % (test concentration not listed); Q9Y5K5;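 active = mean inhibition over replicate wells above about 20%, limit read from the data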;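 note: 0% = compound-free wells with enzyme and 100% = wells lacking proteasome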
#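 Signal – fluorescence, ex 355 nm, em 460 nm · System – Proteasome-bound UCH37 · Input – 0.15 nM proteasome as dispensed · Timing – 30 min preincubation with enzyme, 25 min cleavage at room temperature · Read-out basis – percent inhibition of cleavage signal versus uninhibited and no-proteasome wells · Medium – Tris-HCl pH 7.4 with ATP-MgCl2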
# NSD2 HMT inh: blocks human histone methyltransferase NSD2. O96028. NSD2 peptide methylation, AlphaScreen, 120 min. inhibition, % at 12.5 µM. actives 0.54% (n = 310,000). AID 743445; in the data active = inhibition above about 50%
# AlphaScreen art: interferes with AlphaScreen signal, flagging NSD2 false positives; actives 9.4% (n = 1,500); shares compounds with NSD2 HMT inh; AID 1053174; AC35, µM (highest dose often 10 µM), without a hit: top-dose activity change, negative = signal loss; AlphaScreen artifact counterscreen, preloaded methylated H4 peptide; call rule not given here
# Active calls of the source: *; i = inactive; . = not tested or not shown. Sampled rows, rich in hits. Any-hit rate of the full collection: about 1.3%.
SMILES,TDP2 inh,LEDGF integ inh,Casp6 inh,UCH37 inh,NSD2 HMT inh,AlphaScreen art
COc1ccc(/C=C/C(=O)NCC(=O)NN=Cc2cc(Br)ccc2OC)cc1,.,.,.,4,.,.
COc1ccc(N=C2NC(=O)/C(=C\c3ccco3)S2)cc1,6,5,-3,2,-3,.
O=C(OCc1cnc(Cl)s1)c1cccs1,10,-1,-1,7,52*,2%
O=C(NCc1ccco1)C1Cc2ccccc2CN1C(=O)c1ccco1 (configuration not stated),8,1,6,1,-3,.
CCc1ccccc1NC(=O)CSc1nc2n[nH]c(C)c2c(=N)n1-c1cccc(OC)c1,1,-3,-9,-2,58*,-4%
Cn1c(=O)[nH]c(=O)c2c1nc(N/N=C/c1ccncc1)n2Cc1ccc(F)cc1,-10,-4,0,.,62*,-2%
CCOC(=O)c1cc(S(=O)(=O)Nc2ccc(OC)cc2OC)cn1C,17,2,-2,1,56*,-4%
COc1ccc(NC(=O)c2ccc(F)c(F)c2)c2ccccc12,-13,-1,-1,4,54*,0%
CCOc1ccc(C=Nn2c(COc3ccccc3)n[nH]c2=S)cc1OC,.,.,.,6,.,.
Fc1ccc(NC(=S)Nc2ccc3nccnc3c2)cc1,1,-8,15,2,105*,-3%
Cc1ccc(N2CN=c3s/c(=C\c4ccccn4)c(=O)n3C2)cc1,-6,0,.,.,59*,-8%
NC(=S)NN=C/C=C/c1ccccc1,.,.,.,13,.,.
O=C1c2ccccc2C(=O)N1c1ccccc1,0,2,-2,.,.,.
COc1ccc(NC(=O)COC(=O)c2ccc3ccccc3n2)cc1,-10,0,1,5,0,.
CCc1cc(OCCN2C(=O)NC(C)(C)C2=O)ccc1Cl,4,2,.,4,72*,-3%
COc1ccc(C(=O)NNC(=S)NC(=O)c2ccc(OC)cc2)cc1,0,1,3,.,1,.
CCCCCOC(=O)c1c(N)n(CCOC)c2nc3ccccc3nc12,14,5,.,i,61*,8%
O=C(Nc1ccccc1)OCCCCOC(=O)Nc1ccccc1,1,-2,-2,2,55*,-2%
CCNC(=O)COC(=O)/C=C/c1cccs1,-2,-2,-1,7,3,.
Brc1cccc(C=NNc2nc(N3CCCCC3)nc(N3CCCCC3)n2)c1,.,.,.,-2,.,.
O=C(NC(=S)Nc1cccc2ncccc12)c1ccco1,-5,2,4,5,-2,.
CC[n+]1c(/C=C/Nc2ccccc2)oc2ccc(OC)cc21,2,-2,5,0,-4,.
CC1(C)Cc2c(c(-c3ccco3)[nH]c(=O)c2C#N)CO1,2,-1,.,-8,58*,0%
CCN(CC)C(=O)CSc1nc2ccccc2c(=O)n1CC,0,-4,.,.,2,.
O=S(=O)(c1cnccc1N1CCN(N=Cc2ccccc2)CC1)N1CCCCC1,.,.,.,3,.,.
SMILES,TDP2 inh,LEDGF integ inh,Casp6 inh,UCH37 inh,NSD2 HMT inh,AlphaScreen art
CC(NC(=O)c1cccc(Br)c1)c1ccccc1 (configuration not stated),11,-2,0,2,96*,0%
CCCC1Nc2ccc(C(=O)O)cc2C2C=CCC12 (configuration not stated),.,.,.,1,92*,-1%
Nc1[nH]c(C(=O)c2ccccc2)c(-c2ccccc2Br)c1C(=O)NCc1ccc(-c2ccccc2)cc1,3,-3,-5,.,.,.
CCc1ccc(C=NNC(=O)c2cc(C3CC3)nc3ccc(Br)cc23)s1,.,.,.,-3,.,.
Cc1c(Cc2ccccc2)c(=O)oc2c(O)c(O)ccc12,-2,2,17,3,61*,-12%
Cc1ccc2cccc(OCc3ccc(Br)cc3)c2n1,-4,-1,1,4,51*,-6%
CC(=NNC1=NCCN1)c1ccc(Cl)cc1,.,.,.,5,.,.
CC(C)CNC(=O)C(=O)NN=Cc1cccs1,.,.,.,9,.,.
Cc1ccc(C(=O)Nc2ccc(Cl)cc2C(F)(F)F)c(Cl)c1,-4,1,3,4,188*,1%
